Data published in ChEMBL document CHEMBL3525942, “Disposition and metabolism of [14C]SB-649868, an orexin 1 and 2 receptor antagonist, in humans” (Drug Metab Dispos, 2011).
Blank lines part the entries; values can stand above or below the compound they belong to.

Columns and labels:
[1] = Drug level in human urine treated with [14C]SB-649868 at 30 mg, po single dose after 0 to 72 hrs by HPLC-MSn analysis; settings: in vivo, 0-72 h
[2] = tested on: Homo sapiens; assay: Total drug excretion in human at 30 mg, po single dose measured at 0 to 120 hrs; type: ADME, organism-based; parameters: dosed compound name [14C]SB-649868; settings: in vivo
Method in brief: (§1)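 After one oral 30 mg [14C] dose in eight healthy men, urine was collected at 0–6, 6–12 and 12–24 h, then every 24 h to 216 h. Feces were collected every 24 h to 216 h and homogenized 1:1 with water. Radioactivity was counted by LSC in triplicate aliquots. Results given as cumulative % of dose, mean (S.D.).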

[3] = tested on: Homo sapiens; assay: Total drug excretion in human at 30 mg, po single dose measured at 0 to 144 hrs; type: ADME, organism-based; parameters: dosed compound name [14C]SB-649868; settings: in vivo
Method in brief: as §1

[4] = tested on: Homo sapiens; assay: Total drug excretion in human at 30 mg, po single dose measured at 0 to 168 hrs; type: ADME, organism-based; parameters: dosed compound name [14C]SB-649868; settings: in vivo
Method in brief: as §1

[5] = tested on: Homo sapiens; assay: Total drug excretion in human at 30 mg, po single dose measured at 0 to 192 hrs; type: ADME, organism-based; parameters: dosed compound name [14C]SB-649868; settings: in vivo
Method in brief: as §1

[6] = tested on: Homo sapiens; assay: Total drug excretion in human at 30 mg, po single dose measured at 0 to 216 hrs; type: ADME, organism-based; parameters: dosed compound name [14C]SB-649868; settings: in vivo
Method in brief: as §1

[7] = tested on: Homo sapiens; assay: AUC (0 to infinity) in human plasma assessed as total radioactivity at 30 mg, po single dose; type: ADME, organism-based; parameters: dosed compound name [14C]SB-649868; settings: in vivo
Method in brief: (§2)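 Eight healthy men given one oral capsule of [14C] drug, 30 mg (approx. 70 µCi), with 160 ml water. Blood in K-EDTA tubes from pre-dose to 96 h, chilled and spun at 4°C. Plasma read by LSC in triplicate 0.25 ml aliquots, quench-corrected and background-subtracted. Noncompartmental analysis: Cmax and tmax read from the data, t1/2 = ln2/λz, AUC by linear-up/log-down trapezoids. Geometric means.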

[8] = tested on: Homo sapiens; assay: AUC (0 to t) in human plasma assessed as total radioactivity at 30 mg, po single dose; type: ADME, organism-based; parameters: dosed compound name [14C]SB-649868; settings: in vivo
Method in brief: as §2

[9] = tested on: Homo sapiens; assay: Cmax in human plasma assessed as total radioactivity at 30 mg, po single dose; type: ADME, organism-based; parameters: dosed compound name [14C]SB-649868; settings: in vivo
Method in brief: as §2

[10] = tested on: Homo sapiens; assay: Tmax in human plasma assessed as total radioactivity at 30 mg, po single dose; type: ADME, organism-based; parameters: dosed compound name [14C]SB-649868; settings: in vivo
Method in brief: as §2

[11] = tested on: Homo sapiens; assay: Apparent half life in human plasma assessed as total radioactivity at 30 mg, po single dose; type: ADME, organism-based; parameters: dosed compound name [14C]SB-649868; settings: in vivo
Method in brief: as §2

[12] = Drug excretion in human urine at 30 mg, po single dose measured at 0 to 6 hrs; type: ADME, organism-based; parameters: dosed compound name [14C]SB-649868; settings: in vivo
Method in brief: as §1

[13] = Drug excretion in human urine at 30 mg, po single dose measured at 0 to 12 hrs; type: ADME, organism-based; parameters: dosed compound name [14C]SB-649868; settings: in vivo
Method in brief: as §1

[14] = Drug excretion in human urine at 30 mg, po single dose measured at 0 to 24 hrs; type: ADME, organism-based; parameters: dosed compound name [14C]SB-649868; settings: in vivo
Method in brief: as §1

[15] = Drug excretion in human urine at 30 mg, po single dose measured at 0 to 48 hrs; type: ADME, organism-based; parameters: dosed compound name [14C]SB-649868; settings: in vivo
Method in brief: as §1

[16] = Drug excretion in human urine at 30 mg, po single dose measured at 0 to 72 hrs; type: ADME, organism-based; parameters: dosed compound name [14C]SB-649868; settings: in vivo
Method in brief: as §1

[17] = Drug excretion in human urine at 30 mg, po single dose measured at 0 to 96 hrs; type: ADME, organism-based; parameters: dosed compound name [14C]SB-649868; settings: in vivo
Method in brief: as §1

[18] = Drug excretion in human urine at 30 mg, po single dose measured at 0 to 120 hrs; type: ADME, organism-based; parameters: dosed compound name [14C]SB-649868; settings: in vivo
Method in brief: as §1

[19] = Drug excretion in human urine at 30 mg, po single dose measured at 0 to 144 hrs; type: ADME, organism-based; parameters: dosed compound name [14C]SB-649868; settings: in vivo
Method in brief: as §1

[20] = Drug excretion in human urine at 30 mg, po single dose measured at 0 to 168 hrs; type: ADME, organism-based; parameters: dosed compound name [14C]SB-649868; settings: in vivo
Method in brief: as §1

[21] = Drug excretion in human urine at 30 mg, po single dose measured at 0 to 192 hrs; type: ADME, organism-based; parameters: dosed compound name [14C]SB-649868; settings: in vivo
Method in brief: as §1

[22] = Drug excretion in human urine at 30 mg, po single dose measured at 0 to 216 hrs; type: ADME, organism-based; parameters: dosed compound name [14C]SB-649868; settings: in vivo
Method in brief: as §1

[23] = Drug excretion in human feces at 30 mg, po single dose measured at 0 to 24 hrs; type: ADME, organism-based; parameters: dosed compound name [14C]SB-649868; settings: in vivo
Method in brief: as §1

[24] = Drug excretion in human feces at 30 mg, po single dose measured at 0 to 48 hrs; type: ADME, organism-based; parameters: dosed compound name [14C]SB-649868; settings: in vivo
Method in brief: as §1

[25] = Drug excretion in human feces at 30 mg, po single dose measured at 0 to 72 hrs; type: ADME, organism-based; parameters: dosed compound name [14C]SB-649868; settings: in vivo
Method in brief: as §1

[26] = Drug excretion in human feces at 30 mg, po single dose measured at 0 to 96 hrs; type: ADME, organism-based; parameters: dosed compound name [14C]SB-649868; settings: in vivo
Method in brief: as §1

[27] = Drug excretion in human feces at 30 mg, po single dose measured at 0 to 120 hrs; type: ADME, organism-based; parameters: dosed compound name [14C]SB-649868; settings: in vivo
Method in brief: as §1

[28] = Drug excretion in human feces at 30 mg, po single dose measured at 0 to 144 hrs; type: ADME, organism-based; parameters: dosed compound name [14C]SB-649868; settings: in vivo
Method in brief: as §1

[29] = Drug excretion in human feces at 30 mg, po single dose measured at 0 to 168 hrs; type: ADME, organism-based; parameters: dosed compound name [14C]SB-649868; settings: in vivo
Method in brief: as §1

[30] = Drug excretion in human feces at 30 mg, po single dose measured at 0 to 192 hrs; type: ADME, organism-based; parameters: dosed compound name [14C]SB-649868; settings: in vivo
Method in brief: as §1

[31] = Drug excretion in human feces at 30 mg, po single dose measured at 0 to 216 hrs; type: ADME, organism-based; parameters: dosed compound name [14C]SB-649868; settings: in vivo
Method in brief: as §1

[32] = tested on: Homo sapiens; assay: Total drug excretion in human at 30 mg, po single dose measured at 0 to 6 hrs; type: ADME, organism-based; parameters: dosed compound name [14C]SB-649868; settings: in vivo
Method in brief: (§3)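 Healthy male volunteers (n=8) given single oral 30 mg (approx. 70 µCi) [14C]-labelled dose in a capsule with 160 ml water. Urine collected pre-dose, 0–6, 6–12, 12–24 h, then 24 h intervals to 216 h; feces at 24 h intervals to 216 h, homogenized 1:1 with water. Triplicate aliquots counted by LSC with quench correction and background subtraction; cumulative excretion expressed as % of dose.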

[33] = tested on: Homo sapiens; assay: Total drug excretion in human at 30 mg, po single dose measured at 0 to 12 hrs; type: ADME, organism-based; parameters: dosed compound name [14C]SB-649868; settings: in vivo
Method in brief: as §1

[34] = tested on: Homo sapiens; assay: Total drug excretion in human at 30 mg, po single dose measured at 0 to 24 hrs; type: ADME, organism-based; parameters: dosed compound name [14C]SB-649868; settings: in vivo
Method in brief: as §1

[35] = tested on: Homo sapiens; assay: Total drug excretion in human at 30 mg, po single dose measured at 0 to 48 hrs; type: ADME, organism-based; parameters: dosed compound name [14C]SB-649868; settings: in vivo
Method in brief: as §1

[36] = tested on: Homo sapiens; assay: Total drug excretion in human at 30 mg, po single dose measured at 0 to 72 hrs; type: ADME, organism-based; parameters: dosed compound name [14C]SB-649868; settings: in vivo
Method in brief: as §3

[37] = tested on: Homo sapiens; assay: Total drug excretion in human at 30 mg, po single dose measured at 0 to 96 hrs; type: ADME, organism-based; parameters: dosed compound name [14C]SB-649868; settings: in vivo
Method in brief: as §3

Compound recovery [1]: 0.6%
SMILES: Cc1nc(C(=O)N2CCCC[C@H]2CNC(=O)c2cccc3oc(O)cc23)c(-c2ccc(F)cc2)s1

Radiolabel recovery [2]: 87.3%
Radiolabel recovery [3]: 88.7%
Radiolabel recovery [4]: 89.7%
Radiolabel recovery [5]: 90.5%
Radiolabel recovery [6]: 91.1%
Radiolabel recovery [7]: 37.3 ugequiv.hr/ml
Radiolabel recovery [8]: 31 ugequiv.hr/ml
Radiolabel recovery [9]: 1.66 ugequiv/ml
Radiolabel recovery [10]: 4 h
Radiolabel recovery [11]: 39.3 h
Radiolabel recovery [12]: 2.3%
Radiolabel recovery [13]: 5.9%
Radiolabel recovery [14]: 8.9%
Radiolabel recovery [15]: 10.7%
Radiolabel recovery [16]: 11.3%
Radiolabel recovery [17]: 11.6%
Radiolabel recovery [18]: 11.7%
Radiolabel recovery [19]: 11.9%
Radiolabel recovery [20]: 11.9%
Radiolabel recovery [21]: 12%
Radiolabel recovery [22]: 12%
Radiolabel recovery [23]: 1.9%
Radiolabel recovery [24]: 36.8%
Radiolabel recovery [25]: 60%
Radiolabel recovery [26]: 69.6%
Radiolabel recovery [27]: 75.6%
Radiolabel recovery [28]: 76.8%
Radiolabel recovery [29]: 77.7%
Radiolabel recovery [30]: 78.5%
Radiolabel recovery [31]: 79.1%
Radiolabel recovery [32]: 2.3%
Radiolabel recovery [33]: 5.9%
Radiolabel recovery [34]: 10.8%
Radiolabel recovery [35]: 47.5%
Radiolabel recovery [36]: 71.3%
Radiolabel recovery [37]: 81.2%
SMILES: C[14c]1nc(C(=O)N2CCCC[C@H]2CNC(=O)c2cccc3occc23)c(-c2ccc(F)cc2)s1
